Inhibition data for 117 compounds are collected here from ChEMBL document CHEMBL4118110, “The identification of inhibitory compounds of Rickettsia prowazekii methionine aminopeptidase for antibacterial applications” (Bioorg Med Chem Lett, 2018).

The nature of the assay: Inhibition of Rickettsia prowazekii N-terminal His6-tagged methionine aminopeptidase 1 expressed in Escherichia coli DLB3 Rosetta cells at 10 uM using Met-AMC as substrate preincubated for 1 hr followed by 30 mins incubation after substrate addition measured after 90 mins in presence of MnCl2 by fluorescence assay relative to control. In outline: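 Recombinant R. prowazekii MetAP with Mn(II) as the metal cofactor. Met-AMC substrate; release of free AMC is followed by fluorescence (excitation 360 nm, emission 460 nm). Activity is the slope of fluorescence versus time, compared with an uninhibited control.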
As usually defined, the inhibition is the change of the read-out against control, counted positive when it falls. Regarding `O=C1CCCN1c1ccc(S(=O)(=O)Nc2cccc3cccnc23)cc1`, the inhibition is 5 to 22%.
Regarding `O=C(O)c1ccc(CSc2ccccc2)o1`, the inhibition was in the range of 5 to 34%.
In the case of `Cc1c(C(=O)O)sc2nc[nH]c(=O)c12`, the inhibition lay in the range of 44 to 51%.
For `O=C(O)c1ccc(C2=NCc3ccccc3N2)o1`, the inhibition is 7 to 63%.
Regarding `Cc1cc(C)cc(OCCSc2nnc(N)[nH]2)c1`, the inhibition fell in the range of 38 to 39%.
For the compound `COc1cccc(C(=O)Nc2ccsc2C(=O)O)c1`, the inhibition lay in the range of 1 to 32%.
As to `Cc1cccn2c(=O)c3cc(C(=O)O)sc3nc12`, the inhibition fell in the range of 31 to 36%.
As to `COc1ccccc1C1CC(c2cc(F)ccc2O)=NN1` (configuration not stated), the inhibition lay in the range of 1 to 57%.
Regarding `Cc1cc(OC(C)C(=O)NN)cc(C)c1Cl` (configuration not stated), the inhibition lay in the range of 31 to 69%.
With `Nc1n[nH]c(SCc2cccc(Br)c2)n1`, the inhibition fell in the range of 55 to 64%.
On to `Cc1cc(C)n2c(C(N)CC(C)C)nnc2n1` (configuration not stated), for which the inhibition lay within 6 to 23%.
The result for `O=C(O)c1cc(-c2cccnc2)on1` reads 29 to 33%.
For `Cc1c(C(=O)O)sc2ncn(C(C)C)c(=O)c12`, the inhibition fell in the range of 5 to 19%.
For `Cc1cc(C)nc(SCc2ccc(C(=O)O)o2)n1`, the inhibition is 9 to 11%.
With `CCOC(=O)CSc1nnc(CC)[nH]1`, the inhibition fell in the range of 6 to 22%.
As to `CCc1n[nH]c(SCc2ccc([N+](=O)[O-])cc2)n1`, the inhibition lay in the range of 1 to 27%.
The result for `O=C(O)c1ccc(COc2ccccc2F)o1` reads 5 to 46%; that for `Cc1nnc(SCC(=O)c2ccc(C(C)C)cc2)[nH]1`, 1 to 41%; that for `O=C(O)C1=NN(c2ccccc2)C(=O)CC1`, 14 to 39%.
On to `COc1ccc(C=O)cc1OCc1ccc(C(=O)O)o1`, for which the inhibition lay in the range of 36 to 65%.
Consider `Nc1nnc(SCc2ccc(F)cc2)[nH]1`, for which the inhibition was in the range of 1 to 18%.
As for `Nc1nnc(SCC(=O)OCc2ccccc2)[nH]1`, the inhibition is 20 to 34%.
With `O=C(O)c1n[nH]c2ccccc12`, the inhibition was in the range of 35 to 36%.
Next, `Nc1nnc(SCCN2CCCCC2)[nH]1`: 1 to 34%; `CCc1nnc(SCC(=O)OC)[nH]1`: 6 to 25%.
Turning to `NNC(=O)c1ccc(-c2ccc(Cl)cc2)o1`, the inhibition was 10 to 41%.
For the compound `O=C(O)c1nn(-c2ccccc2)c(=O)c2ccccc12`, the inhibition was in the range of 21 to 44%.
On to `O=C(CSc1nnc(-c2ccco2)[nH]1)N1CCCCC1`, for which the inhibition was in the range of 1 to 48%.
Regarding `Cc1c(C(=O)O)sc2ncn(CC3CCCO3)c(=O)c12` (configuration not stated), the inhibition lay in the range of 10 to 24%.
`Cc1nc(-c2ccccn2)sc1C(=O)N1CCCCC1`: the inhibition fell in the range of 15 to 20%.
The result for `c1ccc(-c2cc[nH]n2)nc1` reads 2 to 52%; that for `Cc1ccc(-n2nnc(C(=O)O)c2C2CC2)cc1`, 1 to 44%.
`COc1ccc(O)c(C2=NNC(c3ccc(F)cc3)C2)c1` (configuration not stated): the inhibition was 26 to 48%.
`Cc1cc(C(=O)O)nn1-c1cccc(Cl)c1`: the inhibition is 1 to 22%.
In the case of `Cc1c(C(=O)O)sc2nc(C)n(C)c(=O)c12`, the inhibition was 22 to 34%.
Take `O=C(O)c1cn(-c2ccccc2)nn1`: the inhibition lay in the range of 1 to 47%.
Next, `CC(N)c1ncc(-c2ccc(F)cc2)o1` (configuration not stated): 46 to 50%.
The result for `Cc1nc(C(=O)O)c(-c2ccccc2F)s1` reads 26 to 31%; that for `Cc1ccc(-n2nnc(C(=O)O)c2C)cc1C`, 41%; that for `CSc1cc(C(=O)O)nc(-c2ccccn2)c1`, 36 to 68%.
The result for `O=C(O)c1cnccn1` reads 42 to 45%; that for `Cc1c(C(=O)O)sc2ncn(C)c(=O)c12`, 9 to 47%; that for `Cc1nnc(SCC(=O)N2CCCc3ccccc32)[nH]1`, 43 to 44%.
Consider `CC(C)CCNC(=O)c1ccc2[nH]c(=O)c(=O)[nH]c2c1`, for which the inhibition was in the range of 49 to 54%.
For the compound `O=C(O)c1cc(-c2ccccn2)nc2ccc(F)cc12`, the inhibition was in the range of 29 to 61%.
Next, `COCCn1cnc2sc(C(=O)O)c(C)c2c1=O`: 20 to 24%; `CCCCOC(=O)CSc1nnc(N)[nH]1`: 39 to 62%; `O=C(CSc1nnc[nH]1)Nc1ccccc1`: 2 to 60%.
With `O=C(O)c1ccc(CSc2ccc(Cl)cc2)o1`, the inhibition was 20 to 28%.
In the case of `Nc1ccccc1-c1nc(-c2ccc(F)cc2)no1`, the inhibition was in the range of 1 to 44%.
Consider `CCCCCn1cnc2sc(C(=O)O)c(C)c2c1=O`, for which the inhibition was in the range of 34 to 57%.
Regarding `Cc1nc2sc(C(=O)O)c(C)c2c(=O)[nH]1`, the inhibition was in the range of 11 to 18%.
Consider `Nc1n[nH]c(SCC(=O)c2ccc([N+](=O)[O-])cc2)n1`, for which the inhibition fell in the range of 19 to 53%.
For `Cc1ccc(C2NC(C(=O)O)CS2)cc1` (configuration not stated), the inhibition was in the range of 1 to 74%.
As to `CCOC(=O)CSc1nnc(-c2ccncc2)[nH]1`, the inhibition fell in the range of 1 to 59%.
Regarding `NC(=O)CSc1n[nH]c(-c2ccco2)n1`, the inhibition was 1 to 50%.
Regarding `O=C(O)c1ccc(S(=O)(=O)c2ccccc2)o1`, the inhibition lay in the range of 18 to 49%.
Consider `O=c1cc(CN2CCCCCC2)occ1O`, for which the inhibition lay within 32 to 44%.
The result for `N#CC1=C(c2ccccc2)CSC(c2ccccn2)=NC1=N` reads 2 to 20%; that for `Nc1n[nH]c(SCC(=O)c2cc3ccccc3o2)n1`, 21 to 28%; that for `O=C(O)c1nc(C2CC2)n2ccccc12`, 40 to 68%.
Next, `Oc1ccc2nc(-c3ccccn3)oc2c1`: 1 to 43%; `O=C(O)c1cc([N+](=O)[O-])c(Cl)s1`: 7 to 63%.
For `COc1ccccc1NC(=O)CSc1nnc(C)[nH]1`, the inhibition is 1 to 15%.
Take `Nc1nnc(SCCCc2ccccc2)[nH]1`: the inhibition was in the range of 18 to 37%.
Consider `Cc1nc2ccccc2n1Cc1ccc(C(=O)O)o1`, for which the inhibition lay within 10 to 21%.
For the compound `Nc1cccc(-c2cnc(-c3ccccn3)s2)c1`, the inhibition lay in the range of 30 to 36%.
For the compound `Cc1ccccc1NC(=O)CSc1nnc[nH]1`, the inhibition lay in the range of 26 to 64%.
The result for `Cc1c(C(=O)O)sc2nc(CN(C)C)[nH]c(=O)c12` reads 20 to 25%.
Turning to `c1ccc(-c2nn[nH]n2)nc1`, the inhibition lay in the range of 44 to 56%.
Regarding `CN(C)C(=O)CSc1nnc(-c2ccncc2)[nH]1`, the inhibition is 21 to 44%.
On to `COc1ccccc1NC(=O)CSc1nc[nH]n1`, for which the inhibition fell in the range of 19 to 52%.
On to `CN(C)Cc1c(C(=O)O)nc2ccccn12`, for which the inhibition lay in the range of 11 to 20%.
In the case of `CC(=O)c1c(Nc2ccc(F)cc2)oc(C)cc1=O`, the inhibition was 23 to 58%.
With `Sc1n[nH]c(-c2csc3c2CCCC3)n1`, the inhibition lay in the range of 45 to 49%.
The result for `Nc1n[nH]c(SCc2ccccc2Cl)n1` reads 24 to 34%; that for `NNC(=O)COc1cccc(Br)c1`, 1 to 45%; that for `CC(C)Oc1ccc(CCSc2nnc(N)[nH]2)cc1`, 47 to 53%.
`Cc1c(C(=O)O)sc2ncn(C3CCCC3)c(=O)c12`: the inhibition lay within 20 to 26%.
In the case of `N#Cc1cccc(NCc2ccc(O)c3ncccc23)c1`, the inhibition lay in the range of 1 to 5%.
On to `O=C(O)c1ccc(CS(=O)(=O)c2ccccc2)o1`, for which the inhibition was 16 to 27%.
Regarding `Cc1ccc(OCc2ccc(C(=O)O)o2)cc1`, the inhibition lay in the range of 1 to 22%.
`CC(Sc1nnc(N)[nH]1)C(=O)OC1CCCCC1` (configuration not stated): the inhibition is 46 to 54%.
In the case of `O=C(O)c1csc(Cc2ccccc2)n1`, the inhibition lay within 1 to 67%.
Next, `COc1ccc(C(=O)CSc2n[nH]c(N)n2)cc1`: 32 to 58%.
Take `C=CCn1cnc2sc(C(=O)O)c(C)c2c1=O`: the inhibition is 8 to 20%.
Next, `Cc1ccc(S(=O)(=O)c2ccc(C(=O)O)s2)cc1`: 10 to 67%; `CC(C)N(C(=O)CSc1nnc(N)[nH]1)c1ccccc1`: 24 to 64%; `NC(=O)CSc1nnc(-c2ccccc2)[nH]1`: 22 to 45%.
Regarding `Nc1ccncc1-c1ccc(C(=O)O)s1`, the inhibition was 12 to 58%.
With `Cc1nnc(SCC(=O)c2cccc3ccccc23)[nH]1`, the inhibition lay in the range of 38 to 67%.
As for `COCCCn1cnc2sc(C(=O)O)c(C)c2c1=O`, the inhibition fell in the range of 7 to 22%.
As to `COc1cccc(-c2nnc(-c3ccccc3N)[nH]2)c1`, the inhibition lay within 1 to 19%.
The result for `Cc1cccc(OCc2ccc(C(=O)O)o2)c1` reads 1 to 33%; that for `CC(C)CNC(=O)c1ccc2[nH]c(=O)c(=O)[nH]c2c1`, 35 to 44%.
The result for `COc1ccccc1OCc1ccc(C(=O)O)o1` reads 6 to 17%.
Next, `O=C(O)c1cnc(-c2cccc(Cl)c2)o1`: 1 to 37%; `Nc1nnc(SCc2cccc(Cl)c2)[nH]1`: 1 to 23%; `CCc1n[nH]c(SCC(=O)NCCc2ccccc2)n1`: 1 to 15%.
Regarding `Nc1n[nH]c(SCCN2C(=O)c3ccccc3C2=O)n1`, the inhibition fell in the range of 45 to 50%.
The result for `Cc1cc(O)c2c(c1Cl)C(=O)C=CC2=O` reads 31 to 66%; that for `Cc1ccc(-c2nnc(C(C)N)o2)cc1` (configuration not stated), 21 to 49%; that for `CC(C)(C)C1CCc2n[nH]c(C(=O)O)c2C1` (configuration not stated), 1 to 41%.
For the compound `O=C1C(Cl)=C(N2CCCCC2)C(=O)c2ccccc21`, the inhibition lay within 12 to 46%.
Take `CCc1ccc(C(=O)CSc2nnc(CC)[nH]2)cc1`: the inhibition is 9 to 47%.
In the case of `C=C(C)Cn1cnc2sc(C(=O)O)c(C)c2c1=O`, the inhibition was 8 to 33%.
As for `CCn1cnc2sc(C(=O)O)c(C)c2c1=O`, the inhibition lay within 7 to 47%.
Consider `CCc1n[nH]c(SCC(=O)c2cc(C)ccc2C)n1`, for which the inhibition lay within 11 to 43%.
With `O=C(O)c1ccc(CSc2nnc[nH]2)o1`, the inhibition was in the range of 16 to 21%.
The result for `COC(=O)CSc1nnc(-c2ccco2)[nH]1` reads 13 to 27%; that for `CCOC(=O)C(C)Sc1nnc(N)[nH]1` (configuration not stated), 36 to 55%.
For `CCOC(=O)c1cccc(CSc2nnc(N)[nH]2)c1`, the inhibition lay in the range of 47 to 59%.
Consider `O=C(O)c1ccc(COc2ccc3ccc(=O)oc3c2)o1`, for which the inhibition is 14 to 21%.
`Nc1nnc(SCC(=O)OC2CCCC2)[nH]1`: the inhibition is 53 to 59%.
With `Cc1ccc(C(=O)CSc2nnc(-c3ccco3)[nH]2)cc1`, the inhibition was in the range of 24 to 26%.
On to `CC(N)c1nnc(-c2ccccc2)o1` (configuration not stated), for which the inhibition was 1 to 32%.
As for `COC(=O)c1ccc(CSc2nnc(N)[nH]2)cc1`, the inhibition was in the range of 36 to 46%.
